ERAP1 HTS inh: blocks human ERAP1 aminopeptidase activity; Q9NZ08; recombinant ERAP1, Leu-AMC fluorescence, 60 min; inhibition, % at 10.7 µM; 340,000 compounds, 0.15% hits; AID 652197;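 active = mean replicate inhibition of at least 30%, or all replicates individually reaching that 30% level; inactive = mean below 30% and not every replicate reaching it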;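 also: 0% = neutral control wells and 100% = L-leucinethiol positive control wells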
MLL AF4-AF9 inh: inhibitors of human MLL-AF4/AF9 interaction. AlphaScreen, biotin-AF4 peptide binding to FLAG-AF9. inhibition, % at 10 µM. 350,000 compounds, 0.47% hits;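 active = every replicate reaching a set inhibition limit, whatever the replicate mean, cut at about 25% in these data; inconclusive = mean inhibition reaches that limit but some replicates miss it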;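 also: 0% = plate neutral control median and 100% = total signal loss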
SIRT5 block: inhibitors of human sirtuin-5 desuccinylase | Q9NXA8 | Purified SirT5, succinyl-peptide AMC, trypsin-coupled fluorescence | inhibition, % at 15 µM | 330,000 compounds, 1.1% hits | AID 652115; in the data active = inhibition above about 15%; inconclusive = no clear call, values can overlap the other calls
E-selectin induc: E-selectin induction on HUVECs; P16581; HUVEC E-selectin immunofluorescence imaging; normalized: neutral wells 0, TNF-alpha wells 100; activation, % at 7.58 µM; 260,000 compounds, 0.37% hits; AID 686992;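 active = mean E-selectin-positive cell signal at least 10% of the positive control, reached in at least 60% of replicates, without over 20% cell loss; inconclusive = no rule given, readout overlaps actives, possibly toxicity-flagged; inactive = the rest, including those meeting only one limit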
Target sequence (P16581 whole entry, looked up): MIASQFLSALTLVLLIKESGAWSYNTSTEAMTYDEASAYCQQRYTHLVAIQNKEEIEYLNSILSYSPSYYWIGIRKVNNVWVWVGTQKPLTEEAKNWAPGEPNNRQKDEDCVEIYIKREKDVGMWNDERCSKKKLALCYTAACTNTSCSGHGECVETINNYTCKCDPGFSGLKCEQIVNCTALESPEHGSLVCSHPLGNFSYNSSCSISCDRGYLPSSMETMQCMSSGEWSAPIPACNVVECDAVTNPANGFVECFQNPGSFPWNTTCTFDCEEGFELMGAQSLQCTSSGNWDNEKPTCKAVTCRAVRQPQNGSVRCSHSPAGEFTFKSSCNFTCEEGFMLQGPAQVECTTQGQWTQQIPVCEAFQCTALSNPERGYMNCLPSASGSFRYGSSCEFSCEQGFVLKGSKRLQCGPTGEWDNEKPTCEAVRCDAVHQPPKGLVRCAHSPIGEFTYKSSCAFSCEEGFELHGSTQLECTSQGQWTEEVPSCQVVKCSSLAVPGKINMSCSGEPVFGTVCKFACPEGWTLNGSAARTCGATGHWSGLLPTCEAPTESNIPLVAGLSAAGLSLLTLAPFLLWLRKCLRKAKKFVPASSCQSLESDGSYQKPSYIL
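System: HUVEC, human umbilical vein endothelial cells; quantity: 3,000 cells/well; buffer or medium: EGM-2 medium, gelatin-coated wells; dosing: single-point compound dose; detection: immunofluorescence imaging; evaluation: % PE-positive cells; benchmarks: TNF-alpha, DMSO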
S100A4 MyoIIA: S100A4-myosin IIA interaction inhibition. S100A4/TAMRA-MyoIIA peptide fluorescence polarization. inhibition, % at 10.7 µM. 360,000 compounds, 0.14% hits. AID 652163;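 active = mean inhibition of at least 70% across replicates, with every replicate also reaching that level; inconclusive = mean inhibition reaches 70% but some replicates fall short; inactive = mean inhibition below 70%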
Target sequence (P26447 whole entry, looked up): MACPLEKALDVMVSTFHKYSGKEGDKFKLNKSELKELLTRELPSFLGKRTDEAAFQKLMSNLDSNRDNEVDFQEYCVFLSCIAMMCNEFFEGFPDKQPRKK
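System – human S100A4 monomer protein, biochemical binding assay · Buffer or medium – Calcium-containing HEPES buffer, pH 7.2 · Timing – 5 min between mix addition and reading · Also added – TAMRA-labelled myosin IIA heavy-chain peptide probe, 5 nM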
Ecoli rRNA inh: inhibits bacterial ribosomal RNA function over humanized ribosomes | E. coli WT GFP vs humanized-ribosome RFP mutants, fluorescence, 24 h; stronger effect = lower value; DMSO median 0, no signal -100 | AID 720706 | 350,000 compounds, 1.6% hits | GFP signal change (wild-type ribosome), % (test concentration not listed);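 active = significant combined selectivity score with lowered wild-type GFP, culture density cut under 30%, mutant RFP and density less affected; inactive = any of these conditions unmet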
* marks the source's active call; other numbers are inactive results; ? = inconclusive; / = no result given; ! = not confirmed by another sample. Hits are enriched below; roughly 3.4% of the tested compounds scored in any of these assays.

SMILES	ERAP1 HTS inh	MLL AF4-AF9 inh	SIRT5 block	E-selectin induc	S100A4 MyoIIA	Ecoli rRNA inh
O=S(=O)(Nc1ccc(Br)cc1)c1cccc2cccnc12	-0.9	-1.1	-1.0	1.6	-0.7	-25.6*
Oc1cc2c(cc1O)C1c3ccc(O)c(O)c3OCC1(O)C2 (centres undefined)	8.8	40.0*	0.6	/	-2.2	-18.4
COc1ccc2c3c([nH]c2c1)[C@@H](CO)N(S(=O)(=O)c1cn(C)cn1)CC31CCN(Cc2ccccc2)CC1	/	/	/	/	/	-1.9
Cc1ccc(CSc2nc3ccccc3c(=O)n2C)cc1	-5.4	-2.6	-2.1	-0.1	0.7	5.4
CCOc1ccc(Cc2c(C)[nH]c3ccc(C(=O)O)cc3c2=S)cc1	-12.6	-3.2	28.8*	0.0	-0.2	2.1
CCC(=O)N1CC2(CCN(Cc3cccnc3)CC2)c2c(n(C)c3cc(OC)ccc23)[C@@H]1CO	-1.8	3.7	-3.8	0.2	-7.4	-1.7
Cc1ccc2nc(N(CCCN(C)C)C(=O)c3ccc4c(c3)CCCC4)sc2c1	/	/	/	13.8	/	/
CCOC(=O)c1c(C)nc(C)c(C(=O)OCC)c1-c1ccc(OC)cc1	-3.8	4.9	25.6*	/	0.2	-38.0*
Cn1c(=O)n(C)c2cc(NS(=O)(=O)c3ccc(Cl)s3)ccc21	-1.4	-2.1	17.9*	2.2	-4.3	-21.3
COc1ccc2c3c([nH]c2c1)[C@@H](CO)N(C(=O)C1CC1)CC31CN(S(C)(=O)=O)C1	5.2	0.9	-2.3	-0.2	14.1	0.8
C[C@@H]1CCCCO[C@H](CN(C)C(=O)Cc2ccccc2)[C@@H](C)CN([C@H](C)CO)C(=O)c2cc(NC(=O)NC3CCCCC3)ccc2O1	/	/	/	-0.1	/	1.1
CCOCCN1CCN(C2c3ccccc3CSc3ccccc32)CC1 (centres undefined)	0.1	11.2	-0.6	-0.1	-1.5	-24.7*
O=C(N/N=C/c1cccc(O)c1)c1ccc(COc2cccc3cccnc23)cc1	2.0	0.2	-5.6	0.9	-6.0	3.2
COc1ccc(CN(C(=O)c2ccco2)c2ccc(C)c(C)c2)cc1	0.3	3.2	112.0*	/	-4.5	-50.8
COc1ccc(NC(=O)c2oc3ccccc3c2NC(=O)C2CCCO2)cc1OC (centres undefined)	5.6	7.2	1.4	/	8.0	-36.8*
C[C@H]1CN([C@@H](C)CO)C(=O)c2cc(Br)cnc2O[C@@H]1CN(C)C(=O)c1ccccn1	1.3	-1.8	-0.5	-0.4	17.3	1.7
COc1ccccc1-c1ccc([C@H]2[C@H](CO)N(C(C)=O)C23CN(C(C)=O)C3)cc1	-2.0	4.5	2.5	-0.2	2.7	2.4
Cc1ccccc1CC1(CO)CCCN(Cc2nc(-c3cccs3)oc2C)C1 (centres undefined)	2.7	8.6	0.3	1.0	18.2	-25.1*
CCN1CCN(C(=O)c2ccc(C(F)(F)F)cc2)CC1	-3.7	-1.0	20.3*	3.1	2.7	9.3
COc1ccc(OCCN2CCN(S(=O)(=O)c3ccccc3C#N)CC2)cc1	-1.3	-0.5	-1.7	/	-2.4	-3.3
CNC(=O)c1ccc(-c2cc3onc(-c4ccccc4)c3c(=O)n2C)cc1	-0.4	0.2	/	0.0	-11.5	-27.8*
C[C@H]1CN([C@@H](C)CO)C(=O)c2cc(NC(=O)CCCCCC(=O)Nc3ccccc3N)ccc2O[C@H]1CN(C)C(=O)Nc1ccc(F)cc1	-2.3	-1.8	4.1	43.5*	1.5	1.6
COc1ccccc1NC(=O)N1CCN(C(=O)Nc2ccccc2OC)CC1	1.2	-10.8	5.1	/	1.0	16.6
S=c1[nH]nc(COc2ccccc2)n1/N=C/c1cccc(Cl)c1Cl	-1.6	-0.9	-4.0	0.3	-0.3	2.2
CC1CCCCC1NC(=O)c1cc2c(=O)n3ccccc3nc2n1C (centres undefined)	-43.5	-9.5	-74.1	/	0.6	4.3
SMILES	ERAP1 HTS inh	MLL AF4-AF9 inh	SIRT5 block	E-selectin induc	S100A4 MyoIIA	Ecoli rRNA inh
C[C@H](CO)N1C[C@H](C)[C@H](CN(C)Cc2ccc(C(=O)O)cc2)Oc2ccc(NC(=O)Nc3cccc4ccccc34)cc2CC1=O	50.6*	0.6	-0.6	0.2	-8.2	-0.4
Cc1ccc(-c2nn(-c3ccccc3)cc2CO)cc1	-1.3	6.2	-5.7	/	-1.4	-7.2
C#Cc1ccc([C@H]2C=C(C(=O)NCc3ccccc3)O[C@@H](OCC)[C@@H]2CCCO)cc1	0.1	-0.8	20.7*!	0.8	-2.4	-34.3
O=C(Nc1cccc(S(=O)(=O)NCc2ccco2)c1)c1cccc(Cl)c1	0.4	0.0	1.2	199.6*	-2.8	-1.3
COc1ccc(S(=O)(=O)Nc2ccc3c(c2)CC(=O)N([C@@H](C)CO)C[C@H](C)[C@@H](CN(C)Cc2ccc(C(F)(F)F)cc2)O3)cc1	-0.3	-0.4	16.0*	-0.1	10.9	-0.7
Cc1ccccc1CN(C)C[C@H]1OCc2cnnn2CCCC(=O)N([C@@H](C)CO)C[C@H]1C	-0.5	-0.2	-1.6	0.0	-1.0	-1.5
Cc1ccc(S(=O)(=O)Nc2cccc3c2O[C@H](CN(C)Cc2ccc(Oc4ccccc4)cc2)[C@@H](C)CN([C@H](C)CO)C3=O)cc1	3.0	-1.5	11.8	-0.2	-41.2	1.3
C[n+]1cccc(/C=N/NC(=O)CC23CC4CC(CC(C4)C2)C3)c1	95.9*	-0.9	0.1	-0.3	52.2	10.0
O=C(Nc1cc(Cl)ccn1)C1(c2ccccc2)CC1(Cl)Cl (centres undefined)	-0.7	1.7	-1.8	-0.2	-3.9	-42.5*
O=S(=O)(NCCc1ccccc1)c1cccc2cccnc12	-0.6	-1.4	/	/	-2.5	-24.9*
O=C(N/N=C/c1cc2c(cc1Cl)OCO2)c1cc(-c2ccccc2)n[nH]1	-0.2	1.8	-3.0	0.7	-3.9	-23.9*
O=C(O)C1CCN(c2nc(-c3ccccc3)c3cc(Br)ccc3n2)CC1	-11.7	-1.4	-1.1	34.5*	-3.0	-4.1
Cc1oc2c(CN3CCCCC3)c(O)ccc2c(=O)c1-c1ccc(Br)cc1	-4.4	1.3	-8.6	0.1	-0.2	10.0
O=C1N[C@@H](Cc2ccccc2)COCc2cnnn2CC[C@@H]1Cc1cccc(F)c1	/	/	/	/	/	0.7
Cc1ccc2cc(CN(Cc3ccc(F)cc3)Cc3nnnn3C3CCCC3)c(=O)[nH]c2c1	0.0	5.4	28.8*	/	-2.3	-21.8
